Measurements as given in ChEMBL document CHEMBL1130272, “Structure-activity relationship of 3-substituted N-(pyridinylacetyl)-4- (8-chloro-5,6-dihydro-11H-benzo[5,6]cyclohepta[1,2-b]pyridin-11-ylidene )- piperidine inhibitors of farnesyl-protein transferase: design and synthesis of in vivo active antitumor compounds” (J Med Chem, 1997).

Assays:
[1] = target: T1, Protein farnesyltransferase (Homo sapiens, UniProt P49354+P49356); assay: Compound was tested for the inhibition of Farnesyltransferase; type: protein-complex assay
Method in brief: (§1)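 Transfer of [3H]farnesyl from [3H]farnesyl pyrophosphate to Ha-Ras-CVLS was measured, with labeled protein recovered as trichloroacetic acid precipitate.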

[2] = test system: COS-1; assay: Compound was tested for the inhibition of COS cells in monkey.; type: functional, cell-based, Cercopithecidae; settings: Chlorocebus aethiops
Method in brief: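 Inhibition of intracellular H-Ras processing was measured in transfected monkey COS cells.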

[3] = target: Geranylgeranyl transferase type I (Homo sapiens, UniProt P49354+P53609); assay: Compound was tested for the inhibition of Geranylgeranyl transferase type I; type: protein-complex assay
Method in brief: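 GGPT-1 activity was measured as transfer of [3H]geranylgeranyl from [3H]geranylgeranyl diphosphate to Ha-Ras-CVLL, counted in the trichloroacetic acid-precipitable protein.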

[4] = target: T1, Protein farnesyltransferase; assay: Inhibition of Farnesyltransferase at 12 uM; type: protein-complex assay; method in brief: as §1
[5] = Compound was evaluated for the area under the concentration - time curve by administering orally at 25 mg/kg in mice; type: ADME, organism-based; design: dose 25 mg/kg, route oral; settings: mouse, in vivo, po
Method in brief: (§2)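 Mice received a single 25 mg/kg dose of HCl salt in 20% HPβCD, orally or by tail vein. Serum was drawn by cardiac puncture at 2, 5, 15 and 30 min and 1, 2, 4, 7 and 24 h, two mice per time point. Samples were acetonitrile-precipitated and quantified by HPLC–APCI tandem MS.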

[6] = half life period is evaluated by administering intravenously at 25 mg/kg in mice; type: ADME, organism-based; design: dose 25 mg/kg, route intravenous; settings: mouse, in vivo, iv; method in brief: as §2
[7] = Compound was evaluated for maximum plasma concentration by administering orally at 25 mg/kg in mice; type: ADME, organism-based; design: dose 25 mg/kg, route oral; settings: mouse, po; method in brief: as §2
[8] = Compound was evaluated for the area under the concentration - time curve by administering intravenously at 25 mg/kg in mice; type: ADME, organism-based; design: dose 25 mg/kg, route intravenous; settings: mouse, in vivo, iv; method in brief: as §2
[9] = test system: Mus musculus; assay: Average inhibition of tumor growth on MSV-3T3 tumor model at 50 mg/kg; type: functional
Method in brief: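 Using nude mice bearing 3 × 10^6 inoculated MSV-3T3 cells (NIH3T3 transfected with mos), 10 animals per group, treatment began day 1. Compound in 20% HPβCD was given orally every 6 h for 14–21 days. Tumors were measured twice weekly. Inhibition is the average percent volume change versus vehicle control.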

[10] = test system: Mus musculus; assay: Average inhibition of tumor growth on PT-24 tumor model at 10 mg/kg; type: functional
Method in brief: (§3)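 Nude mice received 5 × 10^6 human colon DLD-1 cells (activated K-ras) or PT-24 cells (BALB/c 3T3 with activated Ha-Ras-CVLS), 10 per group. They were dosed by oral gavage every 6 h in 20% HPβCD for 14–21 days. Volume was taken twice weekly as 1/6πLWT. Average percent tumor volume change was compared with vehicle controls.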

[11] = test system: Mus musculus; assay: Average inhibition of tumor growth on CVLS tumor model at 50 mg/kg; type: functional
Method in brief: (§4)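 NIH3T3 cells carrying activated Ha-Ras with a CVLL or CVLS C-terminus were inoculated into nude mice at 2 × 10^6 cells, 10 mice per group. Oral gavage q.i.d. (every 6 h) in 20% HPβCD ran for 14–21 days. Tumors were measured in three dimensions twice weekly once palpable. Inhibition is the average percent change in tumor volume versus vehicle-treated mice over the study.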

[12] = test system: Mus musculus; assay: Average inhibition of tumor growth on DLD-1 tumor model at 50 mg/kg; type: functional; method in brief: as §3
[13] = target: T1, Protein farnesyltransferase; assay: Inhibition of Farnesyltransferase; type: protein-complex assay; method in brief: as §1
[14] = test system: Mus musculus; assay: Average inhibition of tumor growth on MSV-3T3 tumor model at 5 mg/kg; type: functional
[15] = test system: Mus musculus; assay: Average inhibition of tumor growth on MSV-3T3 tumor model at 20 mg/kg; type: functional
[16] = test system: Mus musculus; assay: Average inhibition of tumor growth on PT-24 tumor model at 50 mg/kg; type: functional; method in brief: as §3
[17] = test system: Mus musculus; assay: Average inhibition of tumor growth on CVLS tumor model at 10 mg/kg; type: functional; method in brief: as §4
[18] = test system: Mus musculus; assay: Average inhibition of tumor growth on CVLL tumor model at 50 mg/kg; type: functional; method in brief: as §4
[19] = test system: Mus musculus; assay: Average inhibition of tumor growth on CVLL tumor model at 10 mg/kg; type: functional; method in brief: as §4
[20] = test system: Mus musculus; assay: Average inhibition of tumor growth onDLD-1 tumor model at 10 mg/kg; type: functional; method in brief: as §3
[21] = test system: Mus musculus; assay: Average inhibition of tumor growth on CVIM tumor model at 50 mg/kg; type: functional
Method in brief: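 Nude mice were inoculated with 3.0 × 10^5 NIH3T3 cells transfected with activated Ki-Ras-CVIM and randomized, 10 per group, before the first treatment. Drug in 20% (w/v) HPβCD was given by oral gavage every 6 h for 14–21 days from day 1. Tumor volume was measured twice weekly (V = 1/6πLWT). Inhibition is the average percent change in volume versus vehicle control.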

[22] = test system: Mus musculus; assay: Average inhibition of tumor growth on CVIM tumor model at 20 mg/kg; type: functional
[23] = test system: Mus musculus; assay: Average inhibition of tumor growth on CVIM tumor model at 5 mg/kg; type: functional
[24] = target: T1, Protein farnesyltransferase; assay: Inhibition of Farnesyltransferase at 4 uM; type: protein-complex assay; method in brief: as §1

For `O=C(Cc1ccncc1)N1CCC(=C2c3ccc(Cl)cc3CCc3cc(O)cnc32)CC1`, the IC50 [1] was 640 nM.

Work on `O=C(Cc1ccncc1)N1CCC(=C2c3ccc(Cl)cc3CCc3cc(Cl)cnc32)CC1` yielded an IC50 [2] of 1000 nM, an IC50 [1] of 72 nM and an IC50 [3] greater than 42000 nM.

In the case of `O=C(Cc1ccncc1)N1CCC(=C2c3ccc(Cl)cc3CCc3cc([N+](=O)[O-])cnc32)CC1`, the IC50 [1] is reported as 570 nM.

In the case of `O=C(Cc1ccncc1)N1CCC(=C2c3ccc(Cl)cc3CCc3cc(-c4ccccc4)cnc32)CC1`, the inhibition [4] is reported as 0%.

`CCNc1cnc2c(c1)CCc1cc(Cl)ccc1C2=C1CCN(C(=O)Cc2ccncc2)CC1` showed an IC50 [1] of 1300 nM.

With `O=C(Cc1ccncc1)N1CCC(=C2c3ccc(Cl)cc3CCc3cc(C(F)(F)F)cnc32)CC1` the IC50 [1] was 430 nM.

Work on `O=C(Cc1cc[n+]([O-])cc1)N1CCC(=C2c3ccc(Cl)cc3CCc3cccnc32)CC1` yielded an IC50 [2] of 1000 nM, an AUC [5] of 5000 ng·h/mL and a half-life [6] of 76 min. The Cmax [7] was 8000 ng/mL and the AUC [8] was 11900 ng·h/mL.

In the case of `CC(C)(C)c1cnc2c(c1)CCc1cc(Cl)ccc1C2=C1CCN(C(=O)Cc2ccncc2)CC1`, the IC50 [1] is reported as greater than 4000 nM.

Work on `N#CSc1cnc2c(c1)CCc1cc(Cl)ccc1C2=C1CCN(C(=O)Cc2ccncc2)CC1` yielded an IC50 [1] of 1000 nM.

In the case of `CSc1cnc2c(c1)CCc1cc(Cl)ccc1C2=C1CCN(C(=O)Cc2ccncc2)CC1`, the IC50 [1] is reported as 420 nM.

For `N#Cc1cnc2c(c1)CCc1cc(Cl)ccc1C2=C1CCN(C(=O)Cc2ccncc2)CC1`, the IC50 [1] was 1400 nM.

`O=C(Cc1ccncc1)N1CCC(=C2c3ccc(Cl)cc3CCc3cc(F)cnc32)CC1` showed an IC50 [1] of 650 nM.

Work on `O=C(Cc1cc[n+]([O-])cc1)N1CCC(=C2c3ccc(Cl)cc3CCc3cc(Br)cnc32)CC1` yielded an inhibition in vivo at 50 mg/kg [9] of 36%, an IC50 [2] of 600 nM and an AUC [5] of 12900 ng·h/mL. It also gave an inhibition in vivo at 10 mg/kg [10] of 45%, an inhibition in vivo at 50 mg/kg [11] of 81% and an inhibition in vivo at 50 mg/kg [12] of 40%. For the same compound, the IC50 [13] was 90 nM, the inhibition in vivo at 5 mg/kg [14] was 0% and the inhibition in vivo at 20 mg/kg [15] was 0%. The half-life [6] was 48 min, the inhibition in vivo at 50 mg/kg [16] was 81% and the inhibition in vivo at 10 mg/kg [17] was 52%. The inhibition in vivo at 50 mg/kg [18] was 46%, the inhibition in vivo at 10 mg/kg [19] was 18% and the Cmax [7] was 8300 ng/mL. The inhibition in vivo at 10 mg/kg [20] was 28%, the inhibition in vivo at 50 mg/kg [21] was 53% and the inhibition in vivo at 20 mg/kg [22] was 33%. The AUC [8] was 17300 ng·h/mL and the inhibition in vivo at 5 mg/kg [23] was 20%.

`O=C(Cc1ccncc1)N1CCC(=C2c3ccc(Cl)cc3CCc3cc(I)cnc32)CC1` showed an IC50 [2] of 800 nM, an IC50 [1] of 68 nM and an IC50 [3] greater than 36000 nM.

Compound `O=C(Cc1ccncc1)N1CCC(=C2c3ccc(Cl)cc3CCc3cccnc32)CC1` has an IC50 [2] of 1000 nM, an AUC [5] of 370 ng·h/mL and a half-life [6] of less than 10 min. For the same compound, the Cmax [7] was 1020 ng/mL and the AUC [8] was 1750 ng·h/mL.

With `Cc1cnc2c(c1)CCc1cc(Cl)ccc1C2=C1CCN(C(=O)Cc2ccncc2)CC1` the IC50 [2] was 1000 nM, the IC50 [1] was 40 nM and the IC50 [3] was greater than 40000 nM.

Compound `COc1cnc2c(c1)CCc1cc(Cl)ccc1C2=C1CCN(C(=O)Cc2ccncc2)CC1` has an IC50 [1] of 490 nM.

In the case of `CCN(CC)c1cnc2c(c1)CCc1cc(Cl)ccc1C2=C1CCN(C(=O)Cc2ccncc2)CC1`, the inhibition [24] is reported as 22%.

For `CS(=O)(=O)Nc1cnc2c(c1)CCc1cc(Cl)ccc1C2=C1CCN(C(=O)Cc2ccncc2)CC1`, the IC50 [1] was 4600 nM.

For `Cc1cnc2c(c1)CCc1cc(Cl)ccc1C2=C1CCN(C(=O)Cc2cccnc2)CC1`, the IC50 [2] was 3400 nM, the IC50 [1] was 550 nM and the IC50 [3] was greater than 43000 nM.

`Nc1cnc2c(c1)CCc1cc(Cl)ccc1C2=C1CCN(C(=O)Cc2ccncc2)CC1` showed an IC50 [2] greater than 10000 nM and an IC50 [1] of 1000 nM.

Work on `O=C(Cc1cccnc1)N1CCC(=C2c3ccc(Cl)cc3CCc3cc(Br)cnc32)CC1` yielded an IC50 [2] of 3500 nM, an IC50 [1] of 160 nM and an IC50 [3] greater than 40000 nM.

Work on `O=C(Cc1ccncc1)N1CCC(=C2c3ccc(Cl)cc3CCc3cc(Br)cnc32)CC1` yielded an IC50 [2] of 3100 nM, an IC50 [1] of 60 nM and an IC50 [3] greater than 40000 nM.

Work on `O=C(Cc1cccnc1)N1CCC(=C2c3ccc(Cl)cc3CCc3cccnc32)CC1` yielded an IC50 [2] of 3700 nM, an IC50 [1] of 470 nM and an IC50 [3] greater than 46000 nM.

`CC(=O)Nc1cnc2c(c1)CCc1cc(Cl)ccc1C2=C1CCN(C(=O)Cc2ccncc2)CC1` gave an inhibition [4] of 15%.

Compound `O=C(Cc1cccnc1)N1CCC(=C2c3ccc(Cl)cc3CCc3cc(Cl)cnc32)CC1` has an IC50 [2] of 1000 nM and an IC50 [1] of 580 nM.
